From paper PMC5573908 (Diabetes, Obesity & Metabolism, 2017)

Legend:
subjects with obesity = test: Safety and tolerability; format: in vivo, human
Procedure, shortened: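 Safety was followed through both 12-week periods of randomised crossover s.c. weekly dosing (0.25, 0.5, then 1.0 mg, 4 weeks each) versus matching placebo. Assessments were adverse events, hypoglycaemic events and blood pressure.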

[1] = Multiple-dose pharmacokinetics of semaglutide; format: in vivo, human
Procedure, shortened: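 Test compound (1.34 mg/mL) was given s.c. once weekly at 0.25 mg for 4 weeks, 0.5 mg for 4 weeks, then 1.0 mg for 4 weeks. Steady-state trough concentrations were taken after 4, 8 and 12 weeks. After a further clinic 1.0 mg dose, steady-state parameters were derived from 0–168 h concentration-time curves.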

[2] = 12 weeks, once-weekly s.c. escalated to 1.0 mg

Mean trough value (CV) ([1]; 0.25 mg s.c. once-weekly, after 4 weeks of treatment): 4.64 (32.5) nmol/L | Mean trough value (CV) ([1]; 0.5 mg s.c. once-weekly, after 8 weeks of treatment): 10.25 (23.3) nmol/L | Mean trough value (CV) ([1]; 1.0 mg s.c. once-weekly, after 12 weeks of treatment): 19.73 (21.9) nmol/L
SMILES: CC[C@H](C)[C@H](NC(=O)[C@H](Cc1ccccc1)NC(=O)[C@H](CCC(=O)O)NC(=O)[C@H](CCCCNC(=O)COCCOCCNC(=O)COCCOCCNC(=O)CC[C@H](NC(=O)CCCCCCCCCCCCCCCCC(=O)O)C(=O)O)NC(=O)[C@H](C)NC(=O)[C@H](C)NC(=O)[C@H](CCC(N)=O)NC(=O)CNC(=O)[C@H](CCC(=O)O)NC(=O)[C@H](CC(C)C)NC(=O)[C@H](Cc1ccc(O)cc1)NC(=O)[C@H](CO)NC(=O)[C@H](CO)NC(=O)[C@@H](NC(=O)[C@H](CC(=O)O)NC(=O)[C@H](CO)NC(=O)[C@@H](NC(=O)[C@H](Cc1ccccc1)NC(=O)[C@@H](NC(=O)CNC(=O)[C@H](CCC(=O)O)NC(=O)C(C)(C)NC(=O)[C@@H](N)Cc1cnc[nH]1)[C@@H](C)O)[C@@H](C)O)C(C)C)C(=O)N[C@@H](C)C(=O)N[C@@H](Cc1c[nH]c2ccccc12)C(=O)N[C@@H](CC(C)C)C(=O)N[C@H](C(=O)N[C@@H](CCCNC(=N)N)C(=O)NCC(=O)N[C@@H](CCCNC(=N)N)C(=O)NCC(=O)O)C(C)C [semaglutide]
Severe or blood glucose-confirmed symptomatic hypoglycaemic events (subjects with obesity; 12 weeks): No severe or blood glucose‐confirmed symptomatic hypoglycaemic events were reported | Serious AEs (subjects with obesity; [2]): no serious AEs were reported | Severity of AEs (subjects with obesity; [2]): mild or moderate | Observed mean changes from baseline in systolic and diastolic blood pressure (subjects with obesity; week 12, either treatment): ≤ 2 mm Hg
